Assay results: ChEMBL document CHEMBL1126930, “New analogues of N-(2-aminoethyl)-4-chlorobenzamide (Ro 16-6491). Some of the most potent monoamine oxidase-B inactivators” (J Med Chem, 1993)

experiment: Inhibition of mitochondrial Monoamine oxidase-B purified from bovine liver
Method in brief: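 MAO-B purified from bovine liver mitochondria. Enzyme preincubated 20 min with various inactivator concentrations. 10 μL aliquots then assayed for remaining activity in 490 μL of 1 mM benzylamine hydrochloride in 50 mM Tris-HCl, pH 9.0. IC50 extrapolated from plots of percent activity remaining versus inhibitor concentration. Duplicate runs varied by 0–5%.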

SMILES	IC50 [nM]
NCCNC(=O)c1ccccc1Br	1200
NCCNC(=O)c1ccccc1	250
NCCNC(=O)c1ccccc1F	160
NCCNC(=O)c1ccc(I)cc1	170
NCCNC(=O)c1ccc([N+](=O)[O-])cc1	48200
NCCNC(=O)c1ccccc1Cl	490
NCCNC(=O)c1cccc(F)c1	200
NCCNC(=O)c1ccccc1I	61500
NCCNC(=O)c1ccccc1[N+](=O)[O-]	2170

Compounds with a lower IC50, results first:

IC50 [nM]	SMILES
120	NCCNC(=O)c1cccc(Cl)c1
60	NCCNC(=O)c1cccc([N+](=O)[O-])c1
56	NCCNC(=O)c1ccc(F)cc1
52	NCCNC(=O)c1cccc(Br)c1
45	NCCNC(=O)c1ccc(Cl)cc1
42	NCCNC(=O)c1ccc(Br)cc1
37	NCCNC(=O)c1cccc(I)c1
30	NCCNC(=O)c1ccc(Cl)cn1 [LAZABEMIDE]
